Source: PubChem (Broad Institute)
Ecoli rRNA inh = reduced GFP signal of wild-type E. coli, primary screen, bacterial rRNA inhibitor project, GFP/RFP fluorescence, OD600, single point; GFP signal change (wild-type ribosome), % (test concentration not listed); AID 720706, 2013; E. coli WT GFP vs humanized-ribosome RFP mutants, 24 h; active compounds read low; DMSO median 0, no signal -100; hit rate 1.6% among 350,000;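 active = significant combined selectivity score with lowered wild-type GFP, culture density cut under 30%, mutant RFP and density less affected; inactive = any of these conditions unmet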
Cneo AK release = Cryptococcus neoformans cell lysis inducers, primary screen, AK release luminescence, single concentration; C. neoformans lysis, adenylate kinase release luminescence, 4 h; normalised: neutral wells 0, clomiphene wells 100; lysis activity, % at 15 µM; hit rate 0.2% among 360,000; AID 651654, 2012;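 active = mean lysis activity across replicates of at least 80%, whatever share of replicates individually reach that level; inactive = mean lysis activity below 80%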
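read-out = cell lysis signal | test system = log-phase Cryptococcus neoformans yeast cells | input = cells at 5 × 10^6 per mL | medium = fresh YPD growth medium | signal = luminescent adenylate kinase detection reagent | timing = 4 h at 37 °C static, read 1 h later | dosing = single dose | controls = Clomiphene as positive lysis control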
PGC1a acetyl inh = inhibitors of PGC1a acetylation signal, primary screen, cell-based, U2OS, AlphaScreen, inhibitor mode | AlphaScreen anti-acetyl-lysine; with virally co-expressed GCN5 acetyltransferase | inhibition, % at 15.6 µM | hit rate 0.17% among 350,000 | AID 651687, 2012;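 active = every replicate shows inhibition of at least 40%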;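 also: 0% = neutral control wells and 100% = positive control wells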
ERAP1 inh = human ERAP1 aminopeptidase inhibitors, primary screen, biochemical, single point, plate reader; Endoplasmic reticulum aminopeptidase 1 (Homo sapiens), Q9NZ08; recombinant ERAP1, Leu-AMC fluorescence, 60 min; inhibition, % at 10.7 µM; hit rate 0.15% among 340,000; AID 652197, 2013;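 active = mean replicate inhibition of at least 30%, or all replicates individually reaching that 30% level; inactive = mean below 30% and not every replicate reaching it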;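 also: 0% = neutral control wells and 100% = L-leucinethiol positive control wells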
Target sequence (Q9NZ08 whole entry, looked up): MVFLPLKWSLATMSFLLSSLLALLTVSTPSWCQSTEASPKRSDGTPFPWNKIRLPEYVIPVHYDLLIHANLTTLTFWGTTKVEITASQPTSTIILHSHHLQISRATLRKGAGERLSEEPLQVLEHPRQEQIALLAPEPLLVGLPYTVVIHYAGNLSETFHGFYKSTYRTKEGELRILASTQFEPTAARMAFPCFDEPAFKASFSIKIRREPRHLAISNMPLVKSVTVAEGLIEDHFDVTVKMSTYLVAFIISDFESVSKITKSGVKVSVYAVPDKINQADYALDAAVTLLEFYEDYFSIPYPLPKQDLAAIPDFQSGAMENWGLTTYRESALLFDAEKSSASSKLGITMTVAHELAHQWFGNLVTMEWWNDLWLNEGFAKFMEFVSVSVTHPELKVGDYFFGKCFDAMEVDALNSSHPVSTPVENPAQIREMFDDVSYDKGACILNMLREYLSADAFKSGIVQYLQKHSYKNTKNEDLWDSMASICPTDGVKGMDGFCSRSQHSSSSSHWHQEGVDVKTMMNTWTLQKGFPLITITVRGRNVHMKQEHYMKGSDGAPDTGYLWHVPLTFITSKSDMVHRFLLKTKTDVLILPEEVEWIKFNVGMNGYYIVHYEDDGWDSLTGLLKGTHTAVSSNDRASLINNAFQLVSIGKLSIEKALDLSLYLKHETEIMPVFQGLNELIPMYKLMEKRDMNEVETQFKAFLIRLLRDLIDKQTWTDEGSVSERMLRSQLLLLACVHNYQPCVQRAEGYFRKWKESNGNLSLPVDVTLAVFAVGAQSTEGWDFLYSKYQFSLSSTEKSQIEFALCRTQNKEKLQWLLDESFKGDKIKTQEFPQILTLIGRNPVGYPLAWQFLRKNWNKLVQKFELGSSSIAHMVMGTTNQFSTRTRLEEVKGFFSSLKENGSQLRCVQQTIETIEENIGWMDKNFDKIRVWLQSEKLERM
HIV Env fusion = inhibitors of HIV-1 Env-driven cell-cell fusion, primary screen, HeLa-JRFL effector, CEM21 target cells, luciferase. inhibition, % at 12.3 µM. hit rate 1.1% among 360,000;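 active = mean replicate inhibition score of at least 50 and every replicate individually at or above 50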;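 also: 0% = plate neutral controls and 100% = maraviroc near 300 nM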
FGF22 binding = binders of human FGF22 protein, primary screen, FGF22 synaptogenesis inhibitor project, biophysical, thermal shift, single point. hit rate 1.5% among 340,000. recombinant FGF22 thermal shift, SYPRO orange fluorescence; percent of sucrose octasulfate shift, DMSO zero. activity (Tm shift, normalised), % at 9.99 µM. Fibroblast growth factor 22 (Homo sapiens), Q9HCT0;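 active = mean Tm shift, scaled 0 neutral to 100 positive control, at about 1.3% or above, every replicate too, limit read from the data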
Numbers without * were called inactive; . = no result shown; ! = not active in a repeat; [ ] = another dose, or the depositor's remark. An excerpt weighted towards active compounds, which were near 3.5% of everything screened.

SMILES	Ecoli rRNA inh	Cneo AK release	PGC1a acetyl inh	ERAP1 inh	HIV Env fusion	FGF22 binding
Cc1cc(C)c(NC(=O)C2CCC(=O)N2)c(C)c1 (stereo unspecified)	12	735*	-5	-1	11	0
O=C1CNC(=S)N1Cc1ccccc1	13	.	.	1	0	43*
CC(C)CC#Cc1cnc2c(c1)C(=O)N([C@H](C)CO)C[C@H](C)[C@H](CN(C)C(=O)Nc1cc(F)ccc1F)O2	-1	-1	1	1	-3[16.7 µM]	0
COc1cc(OC)cc(C(=O)NCc2cc(C)nc3ccccc23)c1	-10	.	.	-4	7	44*
C[C@@H]1CN([C@@H](C)CO)C(=O)c2cccc(NC(=O)C3CCOCC3)c2O[C@@H]1CN(C)CC1CC1	2	-55	.	-1	-10[16.7 µM]	0
FC(F)Sc1ccc(-n2cc(-c3ccc(Cl)cc3)[n+]3c2CCC3)cc1	.	.	.	.	-11	.
CN1C(=O)C(C)(C)c2cc(S(=O)(=O)N3CCC(C(=O)NCc4ccc(F)cc4)CC3)ccc21	3	-1	-13	0	-22	0
CCCC(=O)Nc1ccc2c(c1)OC[C@@H](C)N(Cc1cncnc1)C[C@H](C)[C@@H](OC)CN(C)C2=O	1	2	-2	1	.	0
CN(C)c1cccc(C(=O)OCC(=O)N2CCc3ccccc3C2)c1	-30*	.	3	4	2	0
COc1ccc(C(=O)NNC(=O)CSc2nc3c([nH]2)c(=O)n(C)c(=O)n3C)cc1	13	0	.	-4	2	0
COc1cccc(NC(=O)CN(C)C(=O)c2ccccc2Sc2ccccc2C#N)c1	-18*	2	1	0	5	0
CN1CCN(CC(=O)Nc2nc(-c3c[nH]c4ccccc34)cs2)CC1	-2	-3	2	9	12	0
Cc1ccc(NCC(=O)N/N=C/c2cccc(Br)c2)cc1	-23*	-1	5	-2	-14	0
CCOC(=O)c1c(NC(=O)c2nn(CC)cc2Br)c(C#N)nn1-c1ccccc1	.	6	-14	.	-48	.
Cc1nn(Cc2ccccc2Cl)c2sc(C(=O)Nc3nccs3)cc12	.	.	.	.	0	.
COC(=O)c1cc(NC(=O)CSc2nnc(N)s2)ccc1Cl	-22*	2	13	-1	-14	0
C[C@@H]1CCCCO[C@H](CN(C)C(=O)CCC(F)(F)F)[C@H](C)CN([C@H](C)CO)C(=O)c2cc(NC(=O)CCC(F)(F)F)ccc2O1	0	57	7	-4	87*[16.7 µM]	1
COc1cc2oc(=O)cc(C)c2c(OC)c1OC	3	.	.	-5	-39	43*
O=C(C[C@@H]1CC[C@@H]2[C@H](COC[C@H](O)CN2Cc2ccc(Cl)cc2)O1)NCc1cccc(F)c1	-7	2	-10	3	.	0
Cc1cc(C)c2cc(CN(Cc3nnnn3C3CCCCC3)CC3CCCO3)c(=O)[nH]c2c1 (stereo unspecified)	-14	-1	-2	1	.	0
COc1ccc(S(=O)(=O)N2CCCCCC2)cc1C(=O)OC(C)C(N)=O (stereo unspecified)	-1	1	2	4	14	0
COc1ccccc1-c1nnc(C2CCN(S(=O)(=O)c3ccc([N+](=O)[O-])cc3)CC2)o1	9	-2	-14	0	8	0
O=C1c2ccccc2C(c2nc3ccccc3[nH]2)N1Cc1ccco1 (stereo unspecified)	8	0	-6	-1	-9	0
CC(C)Oc1ccc(CCc2n[nH]c(=S)n2-c2ccccc2)cc1	-21*	-1	5	-2	-1	0
Nc1[nH]n2c(=O)cc(-c3ccccc3)nc2c1N=Nc1ccccc1	.	0	13	.	.	.
SMILES	Ecoli rRNA inh	Cneo AK release	PGC1a acetyl inh	ERAP1 inh	HIV Env fusion	FGF22 binding
COCC(C)n1c(C)cc(C(=O)CN2C(=O)NC3(CCCCC3C)C2=O)c1C (stereo unspecified)	.	-1	4	.	-23	.
CC1(C)CC(=O)C=C(c2ccc(F)cc2OCc2ccccc2)C1	-17	2	-51	-5	77*	0
CC1CCN(S(=O)(=O)c2ccccc2[N+](=O)[O-])CC1	8	2	-7	3	7	0
COc1ccc2sc(N(CCN(C)C)C(=O)c3ccc4ccccc4c3)nc2c1	-5	3	-6	4	8	0
Cc1cccc(-c2nsc(SCC(=O)N3CCCC3)n2)c1	.	-1	95*	.	-197	.
COc1ccc(-c2c(S(=O)(=O)c3ccccc3)cnn2-c2ccccc2)cc1	.	12	-11	.	63*	.
C[n+]1c2n(c3ccccc31)N=C(c1ccccc1)CS2	5	-4	7	-4	61*!	0
COc1ccc(C(=O)NNC(=S)NC(=O)C(C)(C)C)cc1	-40	2	-1	1	21	0
O=C(Nc1sc2c(c1C(=O)O)CCCC2)c1ccc(F)cc1	-38	-3	-5	3	-39	0
C(=C\c1ccccc1)/C=N/N1CCN(Cc2ccccc2)CC1	-25*	.	6	-4	7	1
Cc1nn(-c2ccccc2)cc1/C=N/NC(N)=S	-21*	19	-26	.	47	0
CC1=C(C(=O)Nc2ccc(C)cc2)C(c2cccs2)NC(=S)N1 (stereo unspecified)	8	.	.	-3	16	0
COC(=O)Cc1ccc(NC(=S)NCc2ccc(OC)cc2)cc1	-10	-2	14	-4	14	0
Cc1ccc(-n2c(C(C)C)nc3oc4ccccc4c(=O)c3c2=O)cc1	-32*	.	.	2	-231	0
O=C(NCc1ccc(Cl)cc1Cl)C1CC(=O)N(Cc2ccccc2)C1 (stereo unspecified)	-23*	.	2	1	-4	0
CSC1=NS(=O)(=O)c2c(C)nn(C)c2S1	15	0	3	87*	8	0
